Results from ChEMBL document CHEMBL3244072, “Synthesis and antiviral and enzymatic studies of certain 3-deazaguanines and their imidazolecarboxamide precursors” (J Med Chem, 1978).
The source made the active and inactive calls. The rule behind the calls is not given here.

Experiments:
[1] = system: Pseudomonas aeruginosa; experiment: Antimicrobial activity against Pseudomonas aeruginosa at 0.4 umol/mL by broth microdilution method; assay type: functional, organism-based
Summary of the method: (§1)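 Broth dilution in defined medium against clinical isolates of each organism.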

[2] = system: Epidermophyton floccosum; experiment: Antimicrobial activity against Epidermophyton floccosum at 0.4 umol/mL by broth microdilution method; assay type: functional, organism-based; summary of the method: as §1
[3] = system: Microsporum canis; experiment: Antimicrobial activity against Microsporum canis at 0.4 umol/mL by broth microdilution method; assay type: functional, organism-based; summary of the method: as §1
[4] = system: Trichophyton mentagrophytes; experiment: Antimicrobial activity against Trichophyton mentagrophytes at 0.4 umol/mL by broth microdilution method; assay type: functional, organism-based; summary of the method: as §1
[5] = system: Staphylococcus aureus; experiment: Antimicrobial activity against Staphylococcus aureus at 0.4 umol/mL by broth microdilution method; assay type: functional, organism-based; summary of the method: as §1
[6] = system: Candida albicans; experiment: Antimicrobial activity against Candida albicans at 0.4 umol/mL by broth microdilution method; assay type: functional, organism-based; summary of the method: as §1
[7] = system: Escherichia coli; experiment: Antimicrobial activity against Escherichia coli at 0.0025 to 0.125 umol/mL by broth microdilution method; assay type: functional, organism-based; summary of the method: as §1
[8] = system: Ehrlich; experiment: Inhibition of adenine nucleotide biosynthesis in mouse EAC assessed as [14C]hypoxanthine incorporation at 1 mM after 60 mins by TLC analysis; assay type: functional; conditions: 1 h
Summary of the method: (§2)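 Ehrlich ascites tumor cells (about 6 × 10^6 cells/mL) preincubated 20 min at 37 °C with or without 1 mM compound. [14C]hypoxanthine (55 μCi/μmol) then added to 0.1 mM final for 60 min. Label in adenine or guanine nucleotides of the acid-soluble fraction measured by TLC; inhibition calculated against untreated cells.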

[9] = system: Vaccinia virus; experiment: Antiviral activity against Vaccinia virus infected in human KB cells assessed as inhibition of virus-induced cytopathic effect after 72 hrs relative to control; assay type: functional, organism-based; conditions: Orthopoxvirus vaccinia
Summary of the method: (§3)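 Cell monolayers (18-24 h) infected with 320 CCID50 of virus; compound added within 15 min at half-log dilutions from 1000 to 1 μg/mL. After 72 h at 37 °C, CPE and cytotoxicity scored microscopically (0-4). Virus rating = sum of (control CPE − treated CPE) over drug levels, halved at any level showing toxicity.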

[10] = system: Influenza B virus; experiment: Antiviral activity against Influenza B virus Lee infected in Swiss-Webster mouse assessed as host mean survival days at 40 mg/kg, po qd for 9 days; assay type: functional, B/Lee/1940
[11] = system: KB; experiment: Antiviral activity against Adenovirus type 3 infected in human KB cells assessed as inhibition of virus-induced cytopathic effect after 72 hrs relative to control; assay type: functional, cell-based; conditions: Human adenovirus 3; summary of the method: as §3
[12] = system: Human alphaherpesvirus 2; experiment: Antiviral activity against HSV2 infected in human KB cells assessed as inhibition of virus-induced cytopathic effect after 72 hrs relative to control; assay type: functional, organism-based; summary of the method: as §3
[13] = system: KB; experiment: Antiviral activity against Rhinovirus type 13 infected in human KB cells assessed as inhibition of virus-induced cytopathic effect after 72 hrs relative to control; assay type: functional, cell-based; conditions: Human rhinovirus A13; summary of the method: as §3
[14] = system: Influenza B virus; experiment: Antiviral activity against Influenza B virus Lee infected in Swiss-Webster mouse assessed as host mean survival days at 10 mg/kg, po qd for 9 days; assay type: functional, B/Lee/1940
[15] = system: Human respirovirus 3; experiment: Antiviral activity against Parainfluenza virus 3 infected in human KB cells assessed as inhibition of virus-induced cytopathic effect after 72 hrs relative to control; assay type: functional, organism-based; summary of the method: as §3
[16] = system: Ehrlich; experiment: Inhibition of guanine nucleotide biosynthesis in mouse EAC assessed as [14C]hypoxanthine incorporation at 1 mM after 60 mins by TLC analysis; assay type: functional; conditions: 1 h; summary of the method: as §2
[17] = system: Human alphaherpesvirus 1; experiment: Antiviral activity against HSV1 infected in human KB cells assessed as inhibition of virus-induced cytopathic effect after 72 hrs relative to control; assay type: functional, organism-based; summary of the method: as §3
[18] = system: Escherichia coli; experiment: Inhibition of Escherichia coli adenylosuccinate synthetase assessed as ratio of compound concentration for 50% inhibition of enzyme activity to 1.7 to 3 x 10^-5 M of substrate concentration
Summary of the method: (§4)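 Enzymes partially purified from Escherichia coli B. Substrate at 1.7-3.0 × 10^-5 M. Value is the ratio of inhibitor concentration giving 50% inhibition to substrate concentration.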

[19] = system: Escherichia coli; experiment: Inhibition of Escherichia coli IMP dehydrogenase assessed as ratio of compound concentration for 50% inhibition of enzyme activity to 1.7 to 3 x 10^-5 M of substrate concentration; summary of the method: as §4
[20] = system: Influenza B virus; experiment: Antiviral activity against Influenza B virus Lee infected in Swiss-Webster mouse assessed as host mean survival days at 2.5 mg/kg, po qd for 9 days; assay type: functional, B/Lee/1940
[21] = system: Influenza B virus; experiment: Antiviral activity against Influenza B virus Lee infected in Swiss-Webster mouse assessed as host mean survival days at 12.5 mg/kg, po qd for 9 days; assay type: functional, B/Lee/1940
[22] = system: Influenza B virus; experiment: Antiviral activity against Influenza B virus Lee infected in Swiss-Webster mouse assessed as host mean survival days at 100 mg/kg, po qd for 9 days; assay type: functional, B/Lee/1940
[23] = system: Influenza B virus; experiment: Antiviral activity against Influenza B virus Lee infected in Swiss-Webster mouse assessed as host mean survival days at 50 mg/kg, po qd for 9 days; assay type: functional, B/Lee/1940
[24] = biological target: Bifunctional purine biosynthesis protein ATIC (Homo sapiens) (UniProt P31939); experiment: Inhibition of Escherichia coli IMP cyclohydrolase (unknown origin) assessed as ratio of compound concentration for 50% inhibition of enzyme activity to 1.7 to 3 x 10^-5 M of substrate concentration; summary of the method: as §4
Sequence of Bifunctional purine biosynthesis protein ATIC (Homo sapiens) (P31939 whole entry, looked up): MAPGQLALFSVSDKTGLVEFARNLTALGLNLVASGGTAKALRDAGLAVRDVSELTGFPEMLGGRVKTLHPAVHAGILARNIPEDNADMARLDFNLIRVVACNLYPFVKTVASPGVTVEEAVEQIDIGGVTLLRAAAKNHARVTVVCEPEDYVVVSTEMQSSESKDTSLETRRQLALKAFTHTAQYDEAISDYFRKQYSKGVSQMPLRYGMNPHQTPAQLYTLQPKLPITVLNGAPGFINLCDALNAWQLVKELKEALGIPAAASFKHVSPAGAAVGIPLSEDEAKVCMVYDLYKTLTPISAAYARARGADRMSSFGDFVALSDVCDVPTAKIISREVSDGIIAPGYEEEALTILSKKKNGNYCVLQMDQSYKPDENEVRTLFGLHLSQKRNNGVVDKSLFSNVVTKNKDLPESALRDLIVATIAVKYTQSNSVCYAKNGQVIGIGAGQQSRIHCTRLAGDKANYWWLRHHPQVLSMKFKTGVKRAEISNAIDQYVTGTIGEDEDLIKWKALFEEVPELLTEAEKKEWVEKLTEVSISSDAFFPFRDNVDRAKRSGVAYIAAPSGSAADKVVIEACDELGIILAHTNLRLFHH

SMILES	Activity [1]	Activity [2]	Activity [3]	Activity [4]	Activity [5]	Activity [6]	Activity [13]	Activity [15]	Activity [17]	other results
COC(=O)c1ncn([C@@H]2O[C@H](C)[C@@H](OC(C)=O)[C@H]2OC(C)=O)c1CC#N	inactive	inactive	inactive	inactive	inactive	inactive	–	–	–	–
COC(=O)c1c(CC#N)ncn1[C@@H]1O[C@H](C)[C@@H](OC(C)=O)[C@H]1OC(C)=O	inactive	inactive	inactive	inactive	inactive	inactive	–	–	–	–
C1=COCCC1	inactive	inactive	inactive	inactive	inactive	inactive	–	–	–	–
CN(C)/C=N/c1cc2c(ncn2[C@@H]2O[C@H](CO)[C@@H](O)[C@H]2O)c(=O)[nH]1	inactive	inactive	inactive	inactive	inactive	inactive	–	–	–	–
C[C@H]1O[C@@H](n2cnc(C(N)=O)c2CC#N)[C@H](O)[C@@H]1O	inactive	inactive	inactive	inactive	inactive	inactive	–	–	–	–
Nc1cc2ncn([C@@H]3O[C@H](CO)[C@@H](O)[C@H]3O)c2c(=O)[nH]1	–	–	–	–	–	–	–	–	–	Activity [7]: Active
CC(=O)Nc1cc2[nH]cnc2c(=O)[nH]1	inactive	inactive	inactive	inactive	inactive	inactive	–	–	–	–
CC(=O)OC[C@H]1O[C@@H](n2cnc(C(N)=O)c2CC#N)[C@H](OC(C)=O)[C@@H]1OC(C)=O	inactive	inactive	inactive	inactive	inactive	inactive	–	–	–	–
Nc1cc2[nH]cnc2c(=O)[nH]1 [DEZAGUANINE]	inactive	inactive	inactive	inactive	inactive	inactive	Active	Active	Active	inhibition at 1000 µM [8]: 20%; Activity [9]: Active; Activity [7]: Active; Time [10]: 0.23 days; Activity [11]: Active; Activity [12]: Active; Time [14]: >0.3 days; inhibition at 1000 µM [16]: 40%
N#CCc1c(C(N)=O)ncn1C1CCCCO1 (stereo unspecified)	inactive	inactive	inactive	inactive	inactive	inactive	–	–	–	–
Nc1cc2ncn(C3CCCCO3)c2c(=O)[nH]1 (stereo unspecified)	inactive	inactive	inactive	inactive	inactive	inactive	Active	inactive	Active	–
COC(=O)c1c(CC#N)ncn1C1CCCCO1 (stereo unspecified)	inactive	inactive	inactive	inactive	inactive	inactive	–	–	–	–
Nc1cc2c(ncn2C2CCCCO2)c(=O)[nH]1 (stereo unspecified)	inactive	inactive	inactive	inactive	inactive	inactive	–	–	–	–
CC(=O)Nc1cc2c(ncn2[C@@H]2O[C@H](COC(C)=O)[C@@H](OC(C)=O)[C@H]2OC(C)=O)c(=O)[nH]1	inactive	inactive	inactive	inactive	inactive	inactive	–	–	–	–
Nc1cc2c(ncn2[C@@H]2O[C@H](COP(=O)(O)O)[C@@H](O)[C@H]2O)c(=O)[nH]1	inactive	inactive	inactive	inactive	inactive	inactive	Active	Active	Active	inhibition at 1000 µM [8]: 18%; Activity [9]: Active; Activity [11]: Active; Activity [12]: Active; Ratio [18]: 20; inhibition at 1000 µM [16]: 68%; Ratio [19]: 0.068
C[C@H]1O[C@@H](n2cnc3cc(N)[nH]c(=O)c32)[C@H](O)[C@@H]1O	inactive	inactive	inactive	inactive	inactive	inactive	–	–	–	–
Nc1cc2c(ncn2[C@@H]2O[C@H](CO)[C@@H](O)[C@H]2O)c(=O)[nH]1	inactive	inactive	inactive	inactive	inactive	inactive	Active	Active	Active	inhibition at 1000 µM [8]: 24%; Activity [9]: Active; Time [10]: >0.3 days; Activity [11]: Active; Activity [12]: Active; Time [14]: >0.3 days; inhibition at 1000 µM [16]: 38%; Time [20]: 0.118 days
NC(=O)c1ncn([C@@H]2O[C@H](CO)[C@@H](O)[C@H]2O)n1 [RIBAVIRIN]	–	–	–	–	–	–	Active	Active	Active	inhibition at 1000 µM [8]: 14%; Activity [9]: Active; Activity [11]: Active; Activity [12]: Active; inhibition at 1000 µM [16]: 65%
COC(=O)c1ncn(C2CCCCO2)c1CC#N (stereo unspecified)	inactive	inactive	inactive	inactive	inactive	inactive	–	–	–	Time [21]: >0.3 days
CC(=O)O[C@@H]1O[C@H](C)[C@@H](OC(C)=O)[C@H]1OC(C)=O	inactive	inactive	inactive	inactive	inactive	inactive	–	–	–	–
N#CCc1c(C(N)=O)ncn1[C@@H]1O[C@H](CO)[C@@H](O)[C@H]1O	inactive	inactive	inactive	inactive	inactive	inactive	inactive	inactive	Active	inhibition at 1000 µM [8]: 6%; Activity [9]: inactive; Time [22]: >0.3 days; Time [21]: >0.3 days; Activity [12]: Active; inhibition at 1000 µM [16]: 11%; Time [23]: 0.118 days
NC(=O)c1ncn([C@@H]2O[C@H](COP(=O)(O)O)[C@@H](O)[C@H]2O)n1	–	–	–	–	–	–	–	–	–	Ratio [24]: 0.46; Ratio [18]: 160; Ratio [19]: 0.016
C[C@H]1O[C@@H](n2cnc3c(=O)[nH]c(N)cc32)[C@H](O)[C@@H]1O	inactive	inactive	inactive	inactive	inactive	inactive	inactive	inactive	Active	–
